Source: paper PMC6129214 (Nature medicine, 2018)

What was measured:
[1] = system: platelet aggregation; experiment: Direct incubation of inhibitor with mouse PRP, platelet aggregometry; format: cell-based, mice; conditions: 20 µM, with or without ADP
[2] = system: platelet aggregation; experiment: Mouse ex vivo platelet aggregometry in PRP; conditions: ADP 1 μM, choline-supplemented mice
In short: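 Mice on a choline-supplemented (1% w/w) or control diet, with or without test compound in the diet (0.006% or 0.06% w/w, 2 weeks), are anaesthetized with ketamine 100 mg/kg and xylazine 10 mg/kg. Blood is drawn and PRP aggregation to 1 μM ADP is recorded as % of maximum amplitude per mouse. Plasma TMAO is also measured.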

[3] = system: carotid artery thrombus formation; experiment: FeCl3-induced carotid artery injury thrombosis model; format: in vivo, mice; conditions: DMB 1.3% v/v; 0.06% IMC or 0.006% FMC in diet
[4] = system: plasma TMAO; experiment: Plasma TMAO levels; format: in vivo; conditions: mice on a choline-supplemented diet, data not shown

SMILES | effect of direct incubation on platelet aggregometry responses, mouse PRP [1] | effect on choline diet-enhanced ADP-dependent platelet aggregation in PRP [2] | effect on choline diet-induced rise in TMAO and in vivo rate of clot formation [3] | effect on plasma TMAO levels in vivo [4]
CC(C)(C)CCO [DMB, 3,3-dimethyl-1-butanol] | no effects | significantly reduced | attenuated | –
Oc1ccc(/C=C/c2cc(O)cc(O)c2)cc1 [Resveratrol] | – | – | – | showed no effect
